Drawing on ChEMBL document CHEMBL5029150, “Controlling Intramolecular Interactions in the Design of Selective, High-Affinity Ligands for the CREBBP Bromodomain” (J Med Chem, 2021), this text covers Activity, inhibition and Kd for two molecules.

Assay [1] addresses Transcription initiation factor TFIID subunit 1 (Homo sapiens) (UniProt P21675). The assay is described as follows: Binding affinity to human TAF1 bromo domain 2 assessed as dissociation constant up to 1 uM by BROMOscan assay. The following applies: dose microM <=1. The essentials:
(§1)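 BROMOscan competition binding panel of 12 phylogenetically diverse bromodomains, including the CREBBP and EP300 bromodomains.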

Assay [2] addresses T1, Bromodomain-containing protein 7 (Homo sapiens) (UniProt Q9NPI1).
T1 sequence (whole entry): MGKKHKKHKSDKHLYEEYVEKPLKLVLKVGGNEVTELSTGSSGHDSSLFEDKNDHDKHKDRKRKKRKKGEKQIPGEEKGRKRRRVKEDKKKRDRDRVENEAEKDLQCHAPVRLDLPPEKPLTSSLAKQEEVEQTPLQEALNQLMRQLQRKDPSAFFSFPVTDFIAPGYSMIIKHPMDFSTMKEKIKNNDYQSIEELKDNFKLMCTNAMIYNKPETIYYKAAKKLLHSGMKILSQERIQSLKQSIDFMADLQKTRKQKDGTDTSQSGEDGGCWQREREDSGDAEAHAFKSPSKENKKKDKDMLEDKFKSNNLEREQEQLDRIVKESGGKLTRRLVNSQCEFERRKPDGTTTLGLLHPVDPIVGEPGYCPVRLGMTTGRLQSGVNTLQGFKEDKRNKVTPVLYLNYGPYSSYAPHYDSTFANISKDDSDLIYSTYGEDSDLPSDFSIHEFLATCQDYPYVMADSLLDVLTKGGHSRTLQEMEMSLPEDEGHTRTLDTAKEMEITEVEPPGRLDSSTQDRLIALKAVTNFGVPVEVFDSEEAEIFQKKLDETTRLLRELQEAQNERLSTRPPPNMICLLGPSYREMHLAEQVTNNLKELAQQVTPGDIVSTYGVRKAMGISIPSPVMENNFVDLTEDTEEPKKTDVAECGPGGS
Description: Binding affinity to human BRD7 assessed as dissociation constant up to 1 uM by BROMOscan assay. The following applies: dose microM <=1. Put shortly:
as §1

Assay [3] addresses T2, ATPase family AAA domain-containing protein 2B (Homo sapiens) (UniProt Q9ULI0).
T2 sequence (whole entry): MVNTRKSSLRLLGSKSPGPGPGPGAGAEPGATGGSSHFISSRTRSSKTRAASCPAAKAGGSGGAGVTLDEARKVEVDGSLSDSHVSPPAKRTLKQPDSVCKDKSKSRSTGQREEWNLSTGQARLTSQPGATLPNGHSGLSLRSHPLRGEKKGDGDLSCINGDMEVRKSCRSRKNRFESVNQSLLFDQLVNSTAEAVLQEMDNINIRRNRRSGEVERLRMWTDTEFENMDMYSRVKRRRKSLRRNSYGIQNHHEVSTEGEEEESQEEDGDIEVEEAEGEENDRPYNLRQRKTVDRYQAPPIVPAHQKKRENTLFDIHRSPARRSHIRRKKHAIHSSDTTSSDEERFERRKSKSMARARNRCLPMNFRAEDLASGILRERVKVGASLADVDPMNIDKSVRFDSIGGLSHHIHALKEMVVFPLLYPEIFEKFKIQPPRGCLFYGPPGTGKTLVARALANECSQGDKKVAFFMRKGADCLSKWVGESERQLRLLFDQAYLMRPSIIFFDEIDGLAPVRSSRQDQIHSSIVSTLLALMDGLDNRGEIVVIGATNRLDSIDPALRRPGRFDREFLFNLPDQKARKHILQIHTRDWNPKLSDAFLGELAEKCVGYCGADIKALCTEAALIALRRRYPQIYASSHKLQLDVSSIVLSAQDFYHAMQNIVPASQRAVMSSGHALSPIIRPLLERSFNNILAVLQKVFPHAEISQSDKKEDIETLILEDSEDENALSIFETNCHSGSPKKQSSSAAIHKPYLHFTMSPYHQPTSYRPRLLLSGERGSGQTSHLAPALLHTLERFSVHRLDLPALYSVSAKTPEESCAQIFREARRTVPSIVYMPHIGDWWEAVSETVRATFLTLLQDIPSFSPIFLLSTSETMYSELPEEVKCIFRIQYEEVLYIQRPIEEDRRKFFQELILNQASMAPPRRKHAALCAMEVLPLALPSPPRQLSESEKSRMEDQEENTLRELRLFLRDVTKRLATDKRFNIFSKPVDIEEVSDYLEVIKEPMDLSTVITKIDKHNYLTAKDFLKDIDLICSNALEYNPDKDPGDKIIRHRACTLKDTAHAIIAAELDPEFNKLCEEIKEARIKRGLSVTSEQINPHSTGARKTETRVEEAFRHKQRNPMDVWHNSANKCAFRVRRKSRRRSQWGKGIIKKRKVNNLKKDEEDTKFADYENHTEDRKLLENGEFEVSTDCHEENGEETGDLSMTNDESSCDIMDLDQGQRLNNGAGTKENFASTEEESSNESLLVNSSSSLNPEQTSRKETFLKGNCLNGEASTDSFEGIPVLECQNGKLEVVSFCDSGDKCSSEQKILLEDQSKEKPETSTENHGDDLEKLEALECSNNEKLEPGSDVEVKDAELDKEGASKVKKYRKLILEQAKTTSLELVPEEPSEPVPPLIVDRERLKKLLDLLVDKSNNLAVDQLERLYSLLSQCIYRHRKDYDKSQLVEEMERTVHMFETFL
Description: Binding affinity to human ATAD2B assessed as dissociation constant up to 1 uM by BROMOscan assay. The following applies: dose microM <=1. The essentials: as §1

The target of assay [4] is Histone acetyltransferase KAT2B (Homo sapiens) (UniProt Q92831). The assay is described as follows: Binding affinity to human PCAF assessed as dissociation constant up to 1 uM by BROMOscan assay. The following applies: dose microM <=1. Put shortly:
as §1

In assay [5] the target is SWI/SNF-related matrix-associated actin-dependent regulator of chromatin subfamily A member 4 (Homo sapiens) (UniProt P51532). The assay is described as follows: Binding affinity to human SMARCA4 assessed as dissociation constant up to 1 uM by BROMOscan assay. As to conditions: dose microM <=1. Put shortly: as §1
Assay [6] addresses Bromodomain-containing protein 2 (Homo sapiens) (UniProt P25440). Description: Binding affinity to human BRD2 bromodomain 1 assessed as dissociation constant up to 1 uM by BROMOscan assay. As to conditions: dose microM <=1. The essentials: as §1
Assay [7] has as its target T3, CREB-binding protein/Histone acetyltransferase p300 (Homo sapiens) (UniProt Q09472+Q92793). The assay is described as follows: Inhibition of CREBBP/EP300 in human HCT-116 cells assessed as reduction in H3K18Ac at 10 uM for 6 hrs by Western blot analysis. It is filed as cell-based. The essentials: (§2)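 HCT116 human colorectal cancer cells were exposed to ligand at 10 μM for 6, 16 or 24 h. c-Myc, H3K18Ac and H3K27Ac levels were read by western blot, with acetylation marks expressed relative to the t = 0 level.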
Background: In western blotting, separated proteins are transferred to a membrane and probed.

Assay [8] addresses T3, CREB-binding protein/Histone acetyltransferase p300 (Homo sapiens). The assay is described as follows: Inhibition of CREBBP/EP300 in human HCT-116 cells assessed as reduction in c-Myc protein expression at 10 uM for 6 hrs by Western blot analysis. The format is cell-based. Put shortly: as §2
Assay [9] deals with Bromodomain-containing protein 4 (Homo sapiens, UniProt O60885). The assay is described as follows: Binding affinity to human BRD4 bromodomain 1 assessed as dissociation constant by ITC assay.
In assay [10] the target is T3, CREB-binding protein/Histone acetyltransferase p300 (Homo sapiens). The assay is described as follows: Inhibition of CREBBP/EP300 in human HCT-116 cells assessed as reduction in H3K27Ac at 10 uM for 6 hrs by Western blot analysis. It is filed as cell-based. Put shortly: as §2

Structures are written as SMILES. The source made the active and inactive calls. The rule behind the calls is not given here.

For orientation: inhibition means the change of the read-out against control, counted positive when it falls.

T3 sequence (Q09472 whole entry, looked up): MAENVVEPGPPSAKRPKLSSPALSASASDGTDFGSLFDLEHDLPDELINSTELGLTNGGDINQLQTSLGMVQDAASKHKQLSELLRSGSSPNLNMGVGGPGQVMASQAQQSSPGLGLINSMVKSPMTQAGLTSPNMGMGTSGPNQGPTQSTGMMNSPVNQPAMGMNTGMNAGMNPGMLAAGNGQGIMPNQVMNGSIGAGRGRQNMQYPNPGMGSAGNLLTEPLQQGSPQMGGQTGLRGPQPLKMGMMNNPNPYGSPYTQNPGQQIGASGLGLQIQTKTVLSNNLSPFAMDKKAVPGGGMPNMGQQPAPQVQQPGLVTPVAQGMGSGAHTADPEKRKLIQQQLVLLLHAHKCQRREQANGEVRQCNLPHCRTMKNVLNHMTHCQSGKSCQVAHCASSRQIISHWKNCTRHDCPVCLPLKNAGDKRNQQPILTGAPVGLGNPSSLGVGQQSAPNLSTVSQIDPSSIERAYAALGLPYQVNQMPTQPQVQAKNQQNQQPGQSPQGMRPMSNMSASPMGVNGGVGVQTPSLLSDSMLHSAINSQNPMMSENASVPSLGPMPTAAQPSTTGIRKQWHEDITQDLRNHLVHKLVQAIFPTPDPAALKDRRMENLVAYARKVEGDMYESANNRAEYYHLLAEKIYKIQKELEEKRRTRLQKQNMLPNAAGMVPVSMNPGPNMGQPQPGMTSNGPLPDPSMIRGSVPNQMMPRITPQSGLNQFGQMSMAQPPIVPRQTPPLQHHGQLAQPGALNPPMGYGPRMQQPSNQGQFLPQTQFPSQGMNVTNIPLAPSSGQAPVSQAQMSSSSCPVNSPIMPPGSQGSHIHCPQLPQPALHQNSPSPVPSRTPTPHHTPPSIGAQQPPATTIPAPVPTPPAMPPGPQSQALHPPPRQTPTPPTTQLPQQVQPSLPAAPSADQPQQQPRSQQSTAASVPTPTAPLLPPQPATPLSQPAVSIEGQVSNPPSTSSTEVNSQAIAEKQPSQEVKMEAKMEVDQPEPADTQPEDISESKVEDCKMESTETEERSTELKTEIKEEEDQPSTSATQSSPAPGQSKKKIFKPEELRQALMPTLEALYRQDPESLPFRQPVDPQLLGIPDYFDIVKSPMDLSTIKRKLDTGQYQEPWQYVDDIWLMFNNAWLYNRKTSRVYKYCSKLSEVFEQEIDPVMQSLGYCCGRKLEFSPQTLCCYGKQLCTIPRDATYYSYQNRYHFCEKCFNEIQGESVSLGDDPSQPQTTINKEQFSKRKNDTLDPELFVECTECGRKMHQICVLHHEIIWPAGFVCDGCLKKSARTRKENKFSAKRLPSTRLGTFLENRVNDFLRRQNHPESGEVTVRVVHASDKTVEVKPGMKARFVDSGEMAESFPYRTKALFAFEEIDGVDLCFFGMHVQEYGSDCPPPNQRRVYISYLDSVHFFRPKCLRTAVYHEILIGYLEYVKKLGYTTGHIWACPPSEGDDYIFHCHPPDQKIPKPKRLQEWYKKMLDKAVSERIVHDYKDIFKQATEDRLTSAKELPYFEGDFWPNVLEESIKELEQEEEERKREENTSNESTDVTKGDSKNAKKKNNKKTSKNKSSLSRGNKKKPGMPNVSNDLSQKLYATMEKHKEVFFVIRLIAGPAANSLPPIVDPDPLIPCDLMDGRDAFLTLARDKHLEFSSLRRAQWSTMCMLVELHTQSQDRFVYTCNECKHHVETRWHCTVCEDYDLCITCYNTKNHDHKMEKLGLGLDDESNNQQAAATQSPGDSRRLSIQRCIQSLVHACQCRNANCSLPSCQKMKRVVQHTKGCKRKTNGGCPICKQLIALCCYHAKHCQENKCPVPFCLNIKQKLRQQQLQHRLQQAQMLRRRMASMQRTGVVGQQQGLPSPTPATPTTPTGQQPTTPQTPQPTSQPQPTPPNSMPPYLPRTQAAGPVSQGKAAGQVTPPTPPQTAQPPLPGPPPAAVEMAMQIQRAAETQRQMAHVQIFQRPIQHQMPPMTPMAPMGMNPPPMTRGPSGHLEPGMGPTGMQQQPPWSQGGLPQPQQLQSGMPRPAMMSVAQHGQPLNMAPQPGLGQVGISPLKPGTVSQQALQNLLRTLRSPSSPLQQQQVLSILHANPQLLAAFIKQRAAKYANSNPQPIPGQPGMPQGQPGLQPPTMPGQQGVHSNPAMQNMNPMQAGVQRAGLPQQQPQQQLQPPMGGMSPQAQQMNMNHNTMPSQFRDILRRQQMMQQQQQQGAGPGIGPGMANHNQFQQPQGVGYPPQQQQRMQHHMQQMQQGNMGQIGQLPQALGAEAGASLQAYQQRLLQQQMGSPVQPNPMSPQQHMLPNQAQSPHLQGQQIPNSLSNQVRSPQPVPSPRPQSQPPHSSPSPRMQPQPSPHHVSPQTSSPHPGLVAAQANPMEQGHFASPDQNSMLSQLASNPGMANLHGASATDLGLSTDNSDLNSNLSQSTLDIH
T3 sequence (Q92793 whole entry, looked up): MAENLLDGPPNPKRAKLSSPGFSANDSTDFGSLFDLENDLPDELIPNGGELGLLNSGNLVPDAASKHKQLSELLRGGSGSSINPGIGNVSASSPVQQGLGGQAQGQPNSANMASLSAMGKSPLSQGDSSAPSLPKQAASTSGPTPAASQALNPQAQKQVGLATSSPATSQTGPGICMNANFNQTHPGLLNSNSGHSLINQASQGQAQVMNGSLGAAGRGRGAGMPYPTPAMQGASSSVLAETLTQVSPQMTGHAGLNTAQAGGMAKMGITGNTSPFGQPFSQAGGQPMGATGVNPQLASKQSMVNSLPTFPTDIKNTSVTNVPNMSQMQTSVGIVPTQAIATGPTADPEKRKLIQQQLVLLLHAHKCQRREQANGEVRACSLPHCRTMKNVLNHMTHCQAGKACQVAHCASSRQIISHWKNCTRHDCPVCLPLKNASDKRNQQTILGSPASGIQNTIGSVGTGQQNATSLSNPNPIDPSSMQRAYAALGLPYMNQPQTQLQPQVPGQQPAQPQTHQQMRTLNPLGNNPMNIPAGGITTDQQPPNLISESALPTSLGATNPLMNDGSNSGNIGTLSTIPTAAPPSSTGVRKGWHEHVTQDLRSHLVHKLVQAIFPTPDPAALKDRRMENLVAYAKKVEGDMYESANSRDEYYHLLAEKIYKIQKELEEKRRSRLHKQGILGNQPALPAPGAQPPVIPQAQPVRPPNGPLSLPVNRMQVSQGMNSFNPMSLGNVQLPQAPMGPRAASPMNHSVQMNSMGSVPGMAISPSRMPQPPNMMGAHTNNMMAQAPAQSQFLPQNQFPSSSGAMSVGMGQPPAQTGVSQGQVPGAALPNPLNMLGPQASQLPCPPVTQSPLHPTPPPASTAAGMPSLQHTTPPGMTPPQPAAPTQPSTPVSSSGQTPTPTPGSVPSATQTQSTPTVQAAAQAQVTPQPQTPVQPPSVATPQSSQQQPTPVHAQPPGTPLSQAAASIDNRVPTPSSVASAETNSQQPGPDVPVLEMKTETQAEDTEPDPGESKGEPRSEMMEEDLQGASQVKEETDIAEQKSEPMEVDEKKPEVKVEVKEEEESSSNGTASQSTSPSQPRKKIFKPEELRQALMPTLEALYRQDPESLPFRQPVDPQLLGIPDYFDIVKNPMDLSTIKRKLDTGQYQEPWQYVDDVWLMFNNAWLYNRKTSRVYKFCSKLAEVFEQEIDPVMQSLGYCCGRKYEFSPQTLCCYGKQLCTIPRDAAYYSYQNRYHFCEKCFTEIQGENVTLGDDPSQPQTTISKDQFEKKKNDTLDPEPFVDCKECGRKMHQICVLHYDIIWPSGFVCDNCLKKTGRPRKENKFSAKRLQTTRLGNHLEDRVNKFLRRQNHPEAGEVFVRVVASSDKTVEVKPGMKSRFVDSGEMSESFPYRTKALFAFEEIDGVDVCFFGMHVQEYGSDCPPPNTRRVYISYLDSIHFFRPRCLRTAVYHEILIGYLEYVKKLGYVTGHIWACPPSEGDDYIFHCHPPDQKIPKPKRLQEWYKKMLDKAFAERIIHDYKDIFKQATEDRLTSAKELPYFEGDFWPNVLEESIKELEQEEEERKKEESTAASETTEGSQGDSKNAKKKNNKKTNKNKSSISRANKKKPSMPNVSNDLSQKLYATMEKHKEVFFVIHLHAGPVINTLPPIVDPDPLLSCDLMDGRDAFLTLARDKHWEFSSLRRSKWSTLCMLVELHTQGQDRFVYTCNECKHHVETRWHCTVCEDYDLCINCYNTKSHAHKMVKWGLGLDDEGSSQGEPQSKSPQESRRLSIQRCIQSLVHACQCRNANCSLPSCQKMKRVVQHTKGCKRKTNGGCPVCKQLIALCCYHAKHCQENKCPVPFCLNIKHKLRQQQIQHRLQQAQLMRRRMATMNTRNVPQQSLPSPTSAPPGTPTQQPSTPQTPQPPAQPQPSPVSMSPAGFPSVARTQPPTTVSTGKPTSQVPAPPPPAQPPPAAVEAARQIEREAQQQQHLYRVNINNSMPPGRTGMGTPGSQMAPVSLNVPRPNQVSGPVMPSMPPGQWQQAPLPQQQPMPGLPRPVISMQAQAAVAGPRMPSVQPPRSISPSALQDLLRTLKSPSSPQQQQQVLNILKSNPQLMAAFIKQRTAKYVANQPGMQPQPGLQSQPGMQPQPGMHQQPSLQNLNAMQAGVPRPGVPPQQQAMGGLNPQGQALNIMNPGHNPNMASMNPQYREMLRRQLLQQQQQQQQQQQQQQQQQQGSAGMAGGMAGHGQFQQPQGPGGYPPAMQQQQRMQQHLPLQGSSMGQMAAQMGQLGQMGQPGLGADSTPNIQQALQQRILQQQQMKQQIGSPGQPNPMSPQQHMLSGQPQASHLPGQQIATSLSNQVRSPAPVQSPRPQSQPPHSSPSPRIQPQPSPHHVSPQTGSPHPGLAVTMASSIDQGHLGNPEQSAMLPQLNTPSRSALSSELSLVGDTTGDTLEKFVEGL

In the case of `COc1ccc2c(c1)N(CCC/C=C/c1cccc3c1N[C@@H](C)CC(=O)N3)CCC2`, the result in assay [1], in assay [2], in assay [3], in assay [4], in [5] and in assay [6] was inactive.

Take `COc1ccc2c(c1)N(CCC/C=C/c1cccc3c1N[C@H](C)CC(=O)N3)CCC2`: the inhibition in [7] and in [10] was 70% throughout. The result in [1], in assay [2], in [3], in [4], in assay [5] and in assay [6] was inactive. In addition, in assay [8], the inhibition result was “Active”. Also, the Kd entry in assay [9] was “Not Active”.
